# Measured values: ChEMBL document CHEMBL3046780, “Syntheses and herbicidal activity of new triazolopyrimidine-2-sulfonamides as acetohydroxyacid synthase inhibitor” (Bioorg Med Chem, 2010)
# Assays:
# [1] = tested on: Eclipta prostrata; test: Post-emergence herbicidal activity against Eclipta prostrata assessed as growth inhibition at 150 g ai/ha measured 15 days post compound treatment under green house conditions; assay type: functional; settings: 360 h, read-out: GI
# Method in brief: (§1)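 Compounds formulated as 100 g/L emulsifiable concentrate (DMF solvent, Tween-80 emulsifier), diluted with water, sprayed post-emergence on pot-grown weeds in clay soil (pH 6.5, 1.6% organic matter). Seeds sown 1-3 cm deep, grown at 15-30 °C. Dicots were treated at the 2-leaf stage and monocots at the 1-leaf stage. Untreated and DMF-treated controls were included. Injury was rated visually 15 days after treatment.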
# [2] = tested on: Poa annua; test: Post-emergence herbicidal activity against Poa annua assessed as growth inhibition at 150 g ai/ha measured 15 days post compound treatment under green house conditions; assay type: functional; settings: 360 h, read-out: GI; method in brief: as §1
# [3] = tested on: Brassica juncea; test: Post-emergence herbicidal activity against Brassica juncea assessed as growth inhibition at 150 g ai/ha measured 15 days post compound treatment under green house conditions; assay type: functional; settings: 360 h, read-out: GI; method in brief: as §1
# [4] = biological target: T1, Acetolactate synthase, chloroplastic (Arabidopsis thaliana, UniProt P17597)
# T1 sequence (P17597 whole entry): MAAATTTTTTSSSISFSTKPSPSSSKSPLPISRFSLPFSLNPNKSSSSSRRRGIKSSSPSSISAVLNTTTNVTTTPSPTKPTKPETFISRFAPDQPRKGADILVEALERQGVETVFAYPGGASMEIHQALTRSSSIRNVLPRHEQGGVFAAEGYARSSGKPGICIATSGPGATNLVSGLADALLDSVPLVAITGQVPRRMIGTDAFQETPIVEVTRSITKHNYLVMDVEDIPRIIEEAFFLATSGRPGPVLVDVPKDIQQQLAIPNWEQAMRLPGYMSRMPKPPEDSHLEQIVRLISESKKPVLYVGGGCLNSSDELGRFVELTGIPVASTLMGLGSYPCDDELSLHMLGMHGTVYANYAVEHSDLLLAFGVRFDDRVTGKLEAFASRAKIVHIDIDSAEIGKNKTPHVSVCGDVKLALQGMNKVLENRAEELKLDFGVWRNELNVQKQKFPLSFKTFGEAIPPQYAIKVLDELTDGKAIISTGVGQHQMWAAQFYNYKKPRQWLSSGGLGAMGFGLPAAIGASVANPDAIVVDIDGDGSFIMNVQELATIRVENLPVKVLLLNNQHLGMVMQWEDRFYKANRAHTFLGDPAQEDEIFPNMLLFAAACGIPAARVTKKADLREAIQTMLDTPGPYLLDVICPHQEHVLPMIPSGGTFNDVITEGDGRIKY
# [5] = tested on: Echinochloa crus-galli; test: Post-emergence herbicidal activity against Echinochloa crus-galli (barnyard grass) assessed as growth inhibition at 150 g ai/ha measured 15 days post compound treatment under green house conditions; assay type: functional; settings: 360 h, read-out: GI; method in brief: as §1
# [6] = tested on: Amaranthus retroflexus; test: Post-emergence herbicidal activity against Amaranthus retroflexus assessed as growth inhibition at 150 g ai/ha measured 15 days post compound treatment under green house conditions; assay type: functional; settings: 360 h, read-out: GI; method in brief: as §1
# [7] = tested on: Digitaria sanguinalis; test: Post-emergence herbicidal activity against Digitaria sanguinalis (hairy crabgrass) assessed as growth inhibition at 150 g ai/ha measured 15 days post compound treatment under green house conditions; assay type: functional; settings: 360 h, read-out: GI; method in brief: as §1
SMILES,inhibition of growth at 150 g/ha [1] [%],inhibition of growth at 150 g/ha [2] [%],inhibition of growth at 150 g/ha [3] [%],Ki [4] [µM],inhibition of growth at 150 g/ha [5] [%],inhibition of growth at 150 g/ha [6] [%],inhibition of growth at 150 g/ha [7] [%]
COc1ccn2nc(S(=O)(=O)Nc3ccc(Br)cc3)nc2n1,< 50,< 50,< 50,> 1000,< 50,< 50,< 50
COc1ccn2nc(S(=O)(=O)Nc3ccccc3Br)nc2n1,≥ 80,< 50,≥ 80,22.6,< 50,50,< 50
COc1ccn2nc(S(=O)(=O)Nc3ccc(OC(F)(F)F)cc3)nc2n1,< 50,< 50,< 50,> 1000,< 50,< 50,< 50
Cc1nc(C)n2nc(S(=O)(=O)Nc3ccc(F)c(F)c3F)nc2c1Cl,< 50,< 50,< 50,> 1000,< 50,< 50,< 50
Cc1nc(C)n2nc(S(=O)(=O)Nc3ccccc3F)nc2c1Cl,50,< 50,50,25.8,< 50,50,< 50
Cc1cc2nc(S(=O)(=O)Nc3ccc(F)c(F)c3F)nn2c(C)n1,50,< 50,< 50,> 1000,< 50,< 50,< 50
Cc1nc(C(F)(F)F)cc2nc(S(=O)(=O)Nc3ccc(F)c(F)c3F)nn12,50,< 50,< 50,> 1000,< 50,< 50,< 50
Cc1nc(C)n2nc(S(=O)(=O)Nc3ccc(C(F)(F)F)cc3)nc2c1Cl,50,< 50,< 50,> 1000,< 50,50,< 50
Cc1cc2nc(S(=O)(=O)Nc3ccccc3F)nn2c(C)n1,50,< 50,50,27.7,< 50,50,< 50
Cc1nc(C(F)(F)F)cc2nc(S(=O)(=O)Nc3ccccc3F)nn12,50,< 50,50,569,< 50,50,< 50
Cc1nc(C(F)(F)F)cc2nc(S(=O)(=O)Nc3cc(F)ccc3F)nn12,< 50,< 50,< 50,,< 50,< 50,< 50
Cc1cc2nc(S(=O)(=O)Nc3ccc(C(F)(F)F)cc3Cl)nn2c(C)n1,< 50,< 50,< 50,178,< 50,< 50,< 50
Cc1cc2nc(S(=O)(=O)Nc3cc(Cl)ccc3C)nn2c(C)n1,50,< 50,< 50,7.75,< 50,< 50,< 50
Cc1cc2nc(S(=O)(=O)Nc3cc(F)ccc3F)nn2c(C)n1,< 50,< 50,< 50,28.1,< 50,< 50,< 50
COc1ccn2nc(S(=O)(=O)Nc3c(F)cccc3F)nc2n1,≥ 90,,≥ 90,18.5,< 50,≥ 90,< 50
COc1ccn2nc(S(=O)(=O)Nc3cc(F)c(F)c(F)c3)nc2n1,< 50,< 50,< 50,> 1000,< 50,< 50,< 50
COc1ccn2nc(S(=O)(=O)Nc3cc(F)ccc3F)nc2n1,50,< 50,50,53.3,< 50,50,< 50
COc1ccn2nc(S(=O)(=O)Nc3ccccc3F)nc2n1,≥ 80,< 50,50,25.9,< 50,50,< 50
